An excerpt weighted towards active compounds, which were near 2.3% of everything screened.
TPT1 inhibitor: C. albicans TPT1 enzyme inhibition | recombinant caTPT1, FP RNA substrate dephosphorylation | inhibition, % at 5 µM | 300,000 tested, 0.81% active | AID 1962;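 active = inhibition above the mean of all tested compounds plus 3 SD, set per screening campaign, cut at about 24% in these data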
Rpn11 inh: blocks the human proteasome subunit Rpn11. O00487. human 26S proteasome, Ub4-pepOG fluorescence polarization; 20S core pre-blocked with epoxomicin. calls only at 20 µM. 360,000 tested, 0.59% active;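 active = inhibition at 20 µM, scaled to each plate's controls, above about 33%, limit read from the data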
CRFR2-BP antag: blocks CRF-induced signaling of the CRF-BP/CRF-R2 complex; HEK293 CRF-R2/CRF-BP, CRF-induced calcium fluorescence; inhibition, % at 11.8 µM; 350,000 tested, 0.59% active;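 active = inhibition of the ligand-induced calcium signal above about 50% at the single tested concentration, limit read from the data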
HNF4A DNA FP: change in binding of human HNF4 alpha to DNA. 360,000 tested, 0.3% active. AID 1224865. activity change, % at 10 µM. HNF4a-FITC DNA binding, fluorescence polarization, 1 h. P41235; in the data active = activity change above about 30%, passing the limit was not always enough
CRFR2-BP ag: CRF-BP/CRF-R2 complex agonism; HEK293 CRF-R2/CRF-BP, calcium dye fluorescence (FLIPR); percent of saturating CRF peptide response; activation, % at 13.2 µM; 350,000 tested, 0.46% active;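 active = activation of at least 50%, plus an integration ratio under a set limit after plate pattern correction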
CSN deneddyl inh: CSN deneddylation inhibition; Q92905; Purified CSN, SCF-Nedd8-OG deneddylation, fluorescence polarization; inhibition, % at 12.5 µM; 360,000 tested, 0.38% active; AID 651999;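 active = pattern-corrected inhibition above about 35%, with an unprinted fluorescence ratio check between 0.5 and 1.5, limit read from the data, passing the limit was not always enough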
Target sequence (Q92905 whole entry, looked up, one chain of several): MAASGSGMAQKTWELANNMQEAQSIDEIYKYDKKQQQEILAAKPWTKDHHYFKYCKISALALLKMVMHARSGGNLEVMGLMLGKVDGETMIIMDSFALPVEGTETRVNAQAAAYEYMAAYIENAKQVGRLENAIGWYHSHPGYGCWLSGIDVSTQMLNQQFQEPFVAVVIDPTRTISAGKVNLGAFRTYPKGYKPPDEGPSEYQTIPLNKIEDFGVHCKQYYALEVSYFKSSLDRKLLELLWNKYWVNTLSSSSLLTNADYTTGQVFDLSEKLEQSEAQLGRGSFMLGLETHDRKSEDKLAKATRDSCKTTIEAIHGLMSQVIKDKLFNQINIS
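test system = HEK293T-derived human Csn5 enzyme | amount = 0.24 nM Csn5 enzyme, final concentration | medium = Tris/NaCl/DTT buffer, pH 7.5 | schedule = 90 min reaction at room temperature | signal = FP | evaluation = inhibition of Csn5 cleavage, % | compound dosing = single dose of 12.5 µM compound with 0.25% DMSO | probe or stimulus = 10 nM SCFSkp2-Nedd8OG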
Each line names hits and unclear results; the compound was inactive in the other large screens.

O=C(O)C1C2C=CC(O2)C1C(=O)Nc1ccc(S(=O)(=O)Nc2ccccc2)cc1 (stereo not given)	CRFR2-BP antag 54
COC(=O)c1sc(NC(=S)NC(=O)c2ccccc2F)nc1C	none
COc1ccc2c(COC(=O)c3n[nH]c4ccccc34)cc(=O)oc2c1	CSN deneddyl inh 38
O=C(O)CCc1ccc(S(=O)(=O)N2CCOCC2)cc1	none
COc1ccccc1OCCOc1ccc(/C=C2/C(=N)N3OC(C)=CC3=NC2=O)cc1OC	CSN deneddyl inh 50.2
N#Cc1ccc(CN(Nc2ccccc2)c2ccccc2)cc1	CRFR2-BP antag 56 (no result: TPT1 inhibitor)
CC1CCCCN1C(C(=O)O)c1ccccc1 (stereo not given)	CRFR2-BP antag 65
Cc1cccc(N2CCN(S(=O)(=O)c3ccc4c(c3)NC(=O)CS4)CC2)c1C	none
Cc1ccc(-c2cc(C(=O)Nc3ccc(S(=O)(=O)Nc4onc(C)c4C)cc3)[nH]n2)c(O)c1	none
O=C(Nc1ncc([N+](=O)[O-])s1)c1ccc2c(c1)OCO2	none
Cc1ccc(S(=O)(=O)N2C[C@H]3[C@H]4C(=O)N(C5CCCCC5)C(=O)[C@H]4CC(=O)[C@H]3[C@@H]2c2ccccc2Cl)cc1	CSN deneddyl inh 36 (no result: TPT1 inhibitor, CRFR2-BP antag, CRFR2-BP ag)
CCN(CC)c1ccc(/C=C/c2nc3ccccc3s2)cc1	TPT1 inhibitor 178 (no result: Rpn11 inh, CRFR2-BP antag, HNF4A DNA FP, CRFR2-BP ag, CSN deneddyl inh)
Cc1ccnc(NS(=O)(=O)c2ccc(NC(=O)c3cc(-c4ccccc4)nc4ccccc34)cc2)n1	none
Cc1ccc(NC(=O)C2=C(c3ccccc3)S(=O)(=O)CCS2(=O)=O)cc1	CRFR2-BP ag 55
CC(=O)c1sc(N/N=C/c2cccc(O)c2)nc1C	none
Cc1cccc(N2CC(O)(c3cccs3)[N+]3=C2CCCCC3)c1 (stereo not given)	none
CC(N=C1NS(=O)(=O)c2ccccc21)C(=O)N1CCc2ccccc2C1 (stereo not given)	CRFR2-BP antag 106
COc1ccccc1-c1ccc(SCc2cccc(F)c2)nn1	CRFR2-BP antag 53
Cc1ccccc1C(=O)OCC(=O)NCc1ccco1	none (no result: TPT1 inhibitor)
Nc1nc(SCC(=O)NCC2CCCO2)[nH]c(=O)c1NC(=O)c1ccco1 (stereo not given)	CSN deneddyl inh 46
CC(=O)Nc1ccc(S(=O)(=O)Nc2ccc(=O)n(Cc3ccc(Cl)c(Cl)c3)c2)cc1	none
O=C1Nc2ccccc2N(O)N1c1cc(-c2cccc(Cl)c2)no1	CRFR2-BP antag 50
CC(=O)O[C@H]1CC(C)(C)C(=C=C/C(C)=C/C=C/C(C)=C/C=C/C=C(C)/C=C/C=C(\C)C(=O)C[C@@]23O[C@]2(C)C[C@@H](O)CC3(C)C)[C@](C)(O)C1	none (no result: Rpn11 inh, HNF4A DNA FP, CSN deneddyl inh)
CC(=O)Oc1ccc(C(=O)Nc2cccc(NC(=O)c3ccco3)c2)cc1	none
O=C(COC(=O)COc1ccc(Cl)cc1Br)NCc1cccs1	CRFR2-BP antag 53
Clc1ccc(C2=NCCN2)cc1	none
CN(CCOC(=O)C1c2ccccc2Oc2ccccc21)C(C)(C)C	CRFR2-BP antag 50
CCc1ccc(CCC(=O)Nc2ccc(C(=O)O)cc2)o1	none
N#CC(C#N)=C(Nc1ccc(F)cc1)SCc1cccc(Br)c1	CRFR2-BP antag 68.6
Cc1onc(-c2ccccc2)c1C(=O)N/N=C/c1cc(Br)c(Br)o1	CRFR2-BP antag 103.4
CN(C(=O)CSc1ncccn1)C1CCS(=O)(=O)C1 (stereo not given)	none
Nc1nnnn1/N=C/c1cc(Cl)ccc1O	none
OCCN(Cc1ccccc1)c1ncnc2sccc12	none
Cc1ccc2c3c(cccc13)-c1ccccc1C2=O	none
COc1ccc(C2=CC(c3ccc(Cl)cc3)n3cnnc3N2)cc1OC (stereo not given)	CRFR2-BP ag 79.6
Nc1ccc2c3c(cccc13)-c1ccccc1-2	CRFR2-BP ag 197 (no result: TPT1 inhibitor)
O=c1ccc(-c2nc3cc(Cl)ccc3n2Cc2ccccc2)c[nH]1	none
Cc1ccc2c(c1)c(/C=C/c1cc[n+](C)cc1)c(C)n2C	CRFR2-BP ag 53 (not shown: TPT1 inhibitor, Rpn11 inh)
COc1ccccc1N1CCN(C(=O)c2cccc(C(=O)N3CCN(c4ccccc4OC)CC3)c2)CC1	none
